How the values were obtained:
[1] = biological target: Neuronal acetylcholine receptor subunit alpha-7 (Rattus norvegicus, UniProt Q05941); test: Displacement of [125I]alpha-bungarotoxin from alpha7 nAchR in rat frontal cortices
Summary of the method: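 Competition binding against [125I]-α-bungarotoxin as reference radioligand at α7 nAChR. IC50 read graphically for each compound, then converted to Ki.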

[2] = biological target: Neuronal acetylcholine receptor; alpha4/beta2 (Homo sapiens, UniProt P17787+P43681); test: Displacement of [3H]cytisine from human recombinant alpha4beta2 nicotinic receptor expressed in SH-SY5Y cells after 120 mins by scintillation counting; type: cell-based
Chain of Neuronal acetylcholine receptor; alpha4/beta2 (P17787 whole entry): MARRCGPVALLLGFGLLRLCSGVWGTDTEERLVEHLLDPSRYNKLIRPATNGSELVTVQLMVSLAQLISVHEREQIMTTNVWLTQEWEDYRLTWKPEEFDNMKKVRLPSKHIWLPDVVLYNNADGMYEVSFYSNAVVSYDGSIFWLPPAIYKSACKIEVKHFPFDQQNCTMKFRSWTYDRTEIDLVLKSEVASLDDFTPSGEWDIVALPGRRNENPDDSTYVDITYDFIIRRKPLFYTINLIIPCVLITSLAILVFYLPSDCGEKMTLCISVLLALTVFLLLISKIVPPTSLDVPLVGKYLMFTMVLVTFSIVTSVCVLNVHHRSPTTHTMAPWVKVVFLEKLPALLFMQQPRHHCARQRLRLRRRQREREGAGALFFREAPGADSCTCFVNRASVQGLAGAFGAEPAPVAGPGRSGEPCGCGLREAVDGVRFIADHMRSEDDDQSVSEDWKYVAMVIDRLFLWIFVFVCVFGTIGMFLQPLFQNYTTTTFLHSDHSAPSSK
Chain of Neuronal acetylcholine receptor; alpha4/beta2 (P43681 whole entry): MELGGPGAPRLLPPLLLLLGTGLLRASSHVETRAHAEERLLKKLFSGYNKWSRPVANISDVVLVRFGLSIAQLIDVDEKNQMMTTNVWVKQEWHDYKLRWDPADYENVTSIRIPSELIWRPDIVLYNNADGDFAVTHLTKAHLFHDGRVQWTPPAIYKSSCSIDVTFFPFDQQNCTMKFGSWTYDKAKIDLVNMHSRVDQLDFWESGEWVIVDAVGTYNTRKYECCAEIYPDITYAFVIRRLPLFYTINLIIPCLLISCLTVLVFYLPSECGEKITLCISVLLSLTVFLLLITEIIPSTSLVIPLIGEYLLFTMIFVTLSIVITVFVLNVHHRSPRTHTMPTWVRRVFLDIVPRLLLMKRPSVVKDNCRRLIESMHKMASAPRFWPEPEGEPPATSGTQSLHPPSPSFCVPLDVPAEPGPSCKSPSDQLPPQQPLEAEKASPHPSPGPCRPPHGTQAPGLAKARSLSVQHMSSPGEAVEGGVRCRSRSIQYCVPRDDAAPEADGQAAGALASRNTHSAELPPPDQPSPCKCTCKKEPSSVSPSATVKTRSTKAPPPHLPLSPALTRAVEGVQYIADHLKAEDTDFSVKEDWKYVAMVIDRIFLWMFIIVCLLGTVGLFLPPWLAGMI
Summary of the method: (§1)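 Selectivity binding run by an outside contract lab on cells transfected with the human recombinant receptor. Reference radioligands: [3H]cytisine for α4β2 and [3H]BRL 43694 for 5-HT3.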

[3] = biological target: T1, 5-hydroxytryptamine receptor 3A (Homo sapiens, UniProt P46098); test: Displacement of [3H]BRL 43694 from human 5-HT3 receptor expressed in CHO cells after 120 mins by scintillation counting; type: cell-based; summary of the method: as §1
T1 sequence (P46098 whole entry): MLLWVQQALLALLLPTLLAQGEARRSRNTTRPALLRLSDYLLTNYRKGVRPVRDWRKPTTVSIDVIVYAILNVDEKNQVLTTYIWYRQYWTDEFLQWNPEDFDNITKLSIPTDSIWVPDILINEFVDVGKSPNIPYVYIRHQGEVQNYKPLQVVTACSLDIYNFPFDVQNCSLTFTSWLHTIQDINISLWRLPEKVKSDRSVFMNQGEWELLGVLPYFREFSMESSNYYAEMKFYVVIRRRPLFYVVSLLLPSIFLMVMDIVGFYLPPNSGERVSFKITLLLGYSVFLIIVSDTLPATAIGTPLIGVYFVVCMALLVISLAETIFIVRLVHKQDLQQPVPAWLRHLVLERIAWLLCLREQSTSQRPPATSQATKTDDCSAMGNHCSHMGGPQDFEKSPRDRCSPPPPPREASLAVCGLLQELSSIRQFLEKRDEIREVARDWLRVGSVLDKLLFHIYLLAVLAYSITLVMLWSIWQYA

Chain of Neuronal acetylcholine receptor subunit alpha-7 (Q05941 whole entry): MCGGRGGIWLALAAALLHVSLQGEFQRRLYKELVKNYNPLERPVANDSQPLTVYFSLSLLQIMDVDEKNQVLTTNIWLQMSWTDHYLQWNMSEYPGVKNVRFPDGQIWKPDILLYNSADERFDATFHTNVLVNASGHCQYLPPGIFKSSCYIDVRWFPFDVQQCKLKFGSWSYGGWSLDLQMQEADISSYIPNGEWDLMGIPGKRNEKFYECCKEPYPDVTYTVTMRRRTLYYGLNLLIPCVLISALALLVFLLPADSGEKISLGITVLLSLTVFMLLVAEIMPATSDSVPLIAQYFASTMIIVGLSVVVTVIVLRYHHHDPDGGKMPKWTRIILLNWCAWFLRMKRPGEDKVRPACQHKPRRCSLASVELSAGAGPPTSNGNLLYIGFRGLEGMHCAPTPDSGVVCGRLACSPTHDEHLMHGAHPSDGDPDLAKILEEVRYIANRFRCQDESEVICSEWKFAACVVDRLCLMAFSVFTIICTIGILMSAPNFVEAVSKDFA

COc1ccccc1-c1cn([C@H]2CN3CCC2CC3)nn1
Ki [1]: 112 nM

COc1ccc(-n2cc(C3(O)CN4CCC3CC4)nn2)cc1 (stereo not drawn)
Ki [1]: > 1000 nM

O=C(N[C@@H]1CN2CCC1CC2)c1cc2ccoc2cn1
Ki [1]: 1.27 nM

OC1(c2cn(-c3ccc(Br)cc3)nn2)CN2CCC1CC2 (stereo not drawn)
Ki [1]: > 1000 nM

COc1cccc(-c2cn([C@H]3CN4CCC3CC4)nn2)c1
Ki [2]: 1000 nM
Ki [3]: 3 nM

COc1ccc(-n2cc(C3(F)CN4CCC3CC4)nn2)cc1 (stereo not drawn)
Ki [1]: > 1000 nM

FCCc1ccc(-c2cn([C@H]3CN4CCC3CC4)nn2)cc1
Ki [1]: 230 nM

OCCc1ccc(-c2cn([C@H]3CN4CCC3CC4)nn2)cc1
Ki [1]: 130 nM

OCc1ccc(-c2cn([C@H]3CN4CCC3CC4)nn2)cc1
Ki [1]: 10 nM

c1cc(-c2cn([C@H]3CN4CCC3CC4)nn2)ccn1
Ki [1]: 141 nM

c1cc2cc(-c3cn(C4CN5CCC4CC5)nn3)ccc2[nH]1 (stereo not drawn)
Kd [1]: 120 nM
Ki [2]: 750 nM
Ki [3]: 52 nM

FCc1ccc(-c2cn([C@H]3CN4CCC3CC4)nn2)cc1
Ki [1]: 21 nM

COCOCCOc1ccc(-c2cn([C@H]3CN4CCC3CC4)nn2)cc1
Ki [1]: 225 nM

c1cc2cc(-c3cn([C@H]4CN5CCC4CC5)nn3)ccc2o1
Ki [2]: 1000 nM
Ki [3]: 3 nM

COc1ccc(-c2cn([C@H]3CN4CCC3CC4)nn2)cc1
Ki [1]: 11 nM

OCCOc1ccc(-c2cn([C@H]3CN4CCC3CC4)nn2)cc1
Ki [1]: 215 nM

FCCOc1ccc(-c2cn([C@H]3CN4CCC3CC4)nn2)cc1
Ki [1]: 190 nM

Fc1ccc(-c2cn([C@H]3CN4CCC3CC4)nn2)cc1
Ki [1]: 15 nM

O=C(N[C@H]1CN2CCC1CC2)c1ccc(Cl)cc1 [PNU-282987]
Ki [1]: 17 nM
